Test results reported in ChEMBL document CHEMBL2417466, “An extended pyrrolobenzodiazepine-polyamide conjugate with selectivity for a DNA sequence containing the ICB2 transcription factor binding site” (2013).
The source made the active and inactive calls. The rule behind the calls is not given here.

Tests used:
[1] = Cytotoxicity against human NCI60 cells; assay type: functional; conditions: for CC50: read-out: LC50 (the source's name)
Outline: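 Screened in the NCI 60 human tumour cell-line panel. Values are GI50 (50% growth inhibition), TGI (total growth inhibition) and LC50 (50% lethality) concentrations, each reported as the mean across the 60-cell-line panel.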

[2] = Cytotoxicity against human NCI60 cells assessed as concentration required for total growth inhibition; assay type: functional
Outline: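 NCI 60 human tumor cell line screen. TGI is the concentration causing total growth inhibition, given as the mean across the 60-cell-line panel.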

[3] = tested on: DNA; test: Binding affinity to calf thymus DNA at 5 uM after 4 hrs by UV-visible spectrophotometric analysis; assay type: nucleic-acid assay; conditions: Bos taurus
Outline: (§1)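 Calf thymus DNA at 50 μM bp with ligand fixed at 5 μM. Buffer was 10 mM sodium phosphate, 1 mM EDTA, pH 7.00, with ≤0.3% DMSO. Incubated at 37 °C, then melted at 1 °C/min from 50–99 °C while monitoring absorbance at 260 nm. Buffer baseline subtracted and DMSO-corrected. ΔTm = Tm(DNA+ligand) − Tm(DNA), run in triplicate.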

[4] = tested on: DNA; test: Binding affinity to calf thymus DNA at 5 uM after 18 hrs by UV-visible spectrophotometric analysis; assay type: nucleic-acid assay; conditions: Bos taurus; outline: as §1
[5] = tested on: NIH3T3; test: Binding affinity to topo 2-alpha ICB2 (5'-CTACGATTGGTTCTT-3') in mouse NIH/3T3 cells nuclear extract assessed as inhibition of NF-Y transcription factor binding at 5 uM preincubated for 1.5 hrs by electrophoretic mobility shift assay; assay type: cell-free
Outline: (§2)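 Nuclear extract from NIH3T3 cells grown in DMEM with 10% newborn calf serum. 5 μg extract held at 4 °C for 30 min in K-Hepes pH 7.9 buffer with poly(dI-dC). About 0.1 ng of 32P end-labeled double-stranded ICB1 or ICB2 oligonucleotide then added for 2 h at room temperature. Run on 4% native polyacrylamide gel at 4 °C with autoradiography. Cold and mutated oligonucleotides served as controls.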

[6] = species: Homo sapiens; test: Binding affinity to 170 bp human DNA topoisomerase 2-alpha promoter ICB2 site at 1 uM after 17 hrs by DNase 1 footprinting assay
Outline: (§3)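 170 bp Topo IIα promoter fragment (ICB1 and ICB2) PCR-amplified from human genomic DNA, IR700 end-labeled, used at 4 nM final. Incubated in the dark for 17 h at room temperature. DNase I digestion for 8 min, stopped with EDTA. Denaturing sequencing gel with IR dye detection and G+A markers.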

[7] = tested on: NIH/3T3; test: Binding affinity to Topo 2-alpha ICB1 (5'-CAGGGATTGGCTGGT-3') in mouse NIH/3T3 cells nuclear extract assessed as inhibition of NF-Y transcription factor binding at 50 uM preincubated for 1.5 hrs by electrophoretic mobility shift assay; assay type: cell-free; outline: as §2
[8] = species: Homo sapiens; test: Binding affinity to 170 bp human DNA topoisomerase 2-alpha promoter ICB1 site at 5 uM after 17 hrs by DNase 1 footprinting assay; outline: as §3
[9] = tested on: NIH/3T3; test: Binding affinity to topo 2-alpha ICB1 (5'-CAGGGATTGGCTGGT-3') in mouse NIH/3T3 cells nuclear extract assessed as inhibition of NF-Y transcription factor binding at 5 uM preincubated for 1.5 hrs and by electrophoretic mobility shift assay; assay type: cell-free; outline: as §2
[10] = species: Homo sapiens; test: Binding affinity to 170 bp human DNA topoisomerase 2-alpha promoter ICB1 site at 1 uM after 17 hrs by DNase 1 footprinting assay; outline: as §3

SMILES	GI50 [1] [nM]	CC50 [1] [µM]	TGI [2] [nM]	ΔTm [3] [°C]	ΔTm [4] [°C]	inhibition [5]	Activity [6]	inhibition [7]	Activity [8]	inhibition [9]	Activity [10]
CCOC(=O)c1nc(NC(=O)c2cc(NC(=O)c3cc(NC(=O)CCCOc4cc5c(cc4OC)C(=O)N4CCC[C@H]4C=N5)cn3C)cn2C)cn1C	3.8	6.8	37	17.6	18.7	–	–	–	–	–	–
CCOC(=O)c1nc(NC(=O)c2nc(NC(=O)c3nc(NC(=O)CCCOc4cc5c(cc4OC)C(=O)N4CCC[C@H]4C=N5)cn3C)cn2C)cn1C	87.1	15.4	1290	11.7	12	–	–	–	–	–	–
CCOC(=O)c1csc(NC(=O)c2csc(NC(=O)c3csc(NC(=O)CCCOc4cc5c(cc4OC)C(=O)N4CCC[C@H]4C=N5)n3)n2)n1	282	15.8	2040	10.7	10.9	–	–	–	–	–	–
CCOC(=O)c1csc(NC(=O)c2cc(NC(=O)c3csc(NC(=O)CCCOc4cc5c(cc4OC)C(=O)N4CCC[C@H]4C=N5)n3)cn2C)n1	–	–	–	7.1	7.8	–	–	–	–	–	–
COC(=O)c1cc(NC(=O)c2csc(NC(=O)c3cc(NC(=O)CCCOc4cc5c(cc4OC)C(=O)N4CCC[C@H]4C=N5)cn3C)n2)cn1C	2.8	9.1	50	19.9	20.7	–	–	–	–	–	–
CCOC(=O)c1nc(NC(=O)c2nc(NC(=O)c3cc(NC(=O)CCCOc4cc5c(cc4OC)C(=O)N4CCC[C@H]4C=N5)cn3C)cn2C)cn1C	13.5	9.5	27	14.8	15.2	–	–	–	–	–	–
CCOC(=O)c1csc(NC(=O)c2cc(NC(=O)c3cc(NC(=O)CCCOc4cc5c(cc4OC)C(=O)N4CCC[C@H]4C=N5)cn3C)cn2C)n1	2.9	8.9	28	17.7	18.6	–	–	–	–	–	–
COC(=O)c1cc(NC(=O)c2cc(NC(=O)c3nc(NC(=O)CCCOc4cc5c(cc4OC)C(=O)N4CCC[C@H]4C=N5)cn3C)cn2C)cn1C	1.3	2.3	24	19.8	21.1	Active	Active	Active	Active	–	–
COC(=O)c1cc(NC(=O)c2cc(NC(=O)c3csc(NC(=O)CCCOc4cc5c(cc4OC)C(=O)N4CCC[C@H]4C=N5)n3)cn2C)cn1C	1.4	4.4	30	17.4	18.2	–	–	–	–	–	–
COC(=O)c1cc(NC(=O)c2cc(NC(=O)c3cc(NC(=O)CCCOc4cc5c(cc4OC)C(=O)N4CCC[C@H]4C=N5)cn3C)cn2C)cn1C	15	1.1	32	18.7	20.2	–	–	–	–	–	–
CCOC(=O)c1csc(NC(=O)c2csc(NC(=O)c3cc(NC(=O)CCCOc4cc5c(cc4OC)C(=O)N4CCC[C@H]4C=N5)cn3C)n2)n1	–	–	–	8.1	8.4	–	–	–	–	–	–
CCOC(=O)c1nc(NC(=O)c2cc(NC(=O)c3nc(NC(=O)CCCOc4cc5c(cc4OC)C(=O)N4CCC[C@H]4C=N5)cn3C)cn2C)cn1C	4.2	12.3	141	15.7	16.2	–	–	–	–	–	–
COC(=O)c1cc(NC(=O)c2nc(NC(=O)c3nc(NC(=O)CCCOc4cc5c(cc4OC)C(=O)N4CCC[C@H]4C=N5)cn3C)cn2C)cn1C	3.8	6.8	37	15	15.4	–	–	–	–	–	–
COC(=O)c1cc(NC(=O)c2cc(NC(=O)CCCOc3cc4c(cc3OC)C(=O)N3CCC[C@H]3C=N4)cn2C)cn1C	–	–	–	–	–	Active	Active	–	–	Active	Active
COC(=O)c1cc(NC(=O)c2nc(NC(=O)c3cc(NC(=O)CCCOc4cc5c(cc4OC)C(=O)N4CCC[C@H]4C=N5)cn3C)cn2C)cn1C	3	6.6	20	16	16.9	–	–	–	–	–	–
